Source: ChEMBL document CHEMBL1122782, “Bulky amine analogues of ketoprofen: potent antiinflammatory agents” (J Med Chem, 1984)

Experiments:
Rattus norvegicus [1] = test: The mean increase in paw volume was compared between drug treated groups and placebo to calculate the percent inhibition in rats at 0.02 mmol/kg by carrageenan Edema Assay; 0-19; assay type: functional
Rattus norvegicus [2] = test: The percent inhibition was calculated from the average differences in hind paw volume between the adjuvant injected controls and the adjuvant-injected medicated rats at 0.08 mmol/kg; 70-79; assay type: functional
Rattus norvegicus [3] = test: The mean increase in paw volume was compared between drug treated groups and placebo to calculate the percent inhibition in rats at 0.08 mmol/kg by carrageenan Edema Assay; 40-49; assay type: functional
Rattus norvegicus [4] = test: The mean increase in paw volume was compared between drug treated groups and placebo to calculate the percent inhibition in rats at 0.02 mmol/kg by carrageenan Edema Assay 0-19; assay type: functional
Rattus norvegicus [5] = test: The mean increase in paw volume was compared between drug treated groups and placebo to calculate the percent inhibition in rats at 0.02 mmol/kg by carrageenan Edema Assay; 20-29; assay type: functional
Rattus norvegicus [6] = test: The percent inhibition was calculated from the average differences in hind paw volume between the adjuvant injected controls and the adjuvant-injected medicated rats at 0.08 mmol/kg; 90-99; assay type: functional
Rattus norvegicus [7] = test: The percent inhibition was calculated from the average differences in hind paw volume between the adjuvant injected controls and the adjuvant-injected medicated rats at 0.08 mmol/kg; 80-89; assay type: functional
Rattus norvegicus [8] = test: Antiinflammatory efficacy is measured by the weight gain in rats during the 3 week adjuvant arthritis test at 0.02 mM/kg (8.43 mg); assay type: functional
How it was run: (§1)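 Rats were adjuvant-injected (M. butyricum in mineral oil, one hind paw) or given a mineral-oil placebo. They were dosed by gavage daily for 21 days from the injection day, with vehicle only for both control groups, then weighed at the end. Weight gain % = (treated − adjuvant control)/(negative control − adjuvant control) × 100.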

Rattus norvegicus [9] = test: Ulcerogenicity was measured in intestine during the 3 week adjuvant arthritis test, no of animals with ulcers out of animals tested at 0.16 mM/kg (67.4 mg) was reported; toxic; assay type: functional, organism-based
How it was run: (§2)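 Male Sprague-Dawley rats (200–230 g) were injected in the plantar tissue of one hind paw with 0.1 mL of 0.6% M. butyricum suspension in heavy mineral oil. Daily oral gavage began on the day of adjuvant injection and ran for the 21 days, with drug suspended in 1% gum tragacanth or a corn oil-water emulsion. At the end the rats were sacrificed and the small intestine and stomach were examined for ulcers. Results are given as animals with ulcers/animals tested.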

Rattus norvegicus [10] = test: Ulcerogenicity was measured in intestine during the 3 week adjuvant arthritis test, no of animals with ulcers out of 4 animals tested at 0.02 mM/kg (8.43 mg) was reported; assay type: functional
How it was run: (§3)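 In the 21-day adjuvant arthritis model, male Sprague-Dawley rats (200–230 g) received an M. butyricum mineral-oil suspension into one hind paw. They were dosed daily by gavage from the day of injection. At the end of the study the rats were killed, and the small intestines were examined for ulcers. Results are given as the number of ulcerated animals over the number tested.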

Rattus norvegicus [11] = test: Antiinflammatory efficacy is measured by the percent inhibition of paw volume during the 3 week adjuvant arthritis test at 0.08 mM/kg (33.7 mg); assay type: functional
How it was run: (§4)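 Male Sprague-Dawley rats (200–230 g) were used in groups of eight. Each received 0.1 mL of 0.6% M. butyricum in heavy mineral oil into the plantar tissue of one hind paw. Daily oral gavage in 1% gum tragacanth or corn oil-water emulsion began on the injection day and ran 21 days. Total hind paw volume was measured by mercury displacement, and inhibition was taken versus vehicle-treated adjuvant controls.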

Rattus norvegicus [12] = test: Antiinflammatory efficacy is measured by the weight gain in rats during the 3 week adjuvant arthritis test at 0.005 mM/kg (2.11 mg); assay type: functional; how it was run: as §1
Rattus norvegicus [13] = test: Antiinflammatory efficacy is measured by the percent inhibition of paw volume during the 3 week adjuvant arthritis test at 0.005 mM/kg (2.11 mg); assay type: functional; how it was run: as §4
Rattus norvegicus [14] = test: The mean increase in paw volume was compared between drug treated groups and placebo to calculate the percent inhibition in rats at 0.02 mmol/kg by carrageenan Edema Assay; 30-39; assay type: functional; conditions: Rattus norvegicus
Rattus norvegicus [15] = test: Antiinflammatory efficacy is measured by the weight gain in rats during the 3 week adjuvant arthritis test at 0.08 mM/kg (33.7 mg); assay type: functional; how it was run: as §1
Rattus norvegicus [16] = test: Ulcerogenicity was measured in stomach during the 3 week adjuvant arthritis test, no of animals with ulcers out of 4 animals tested at 0.02 mM/kg (8.43 mg) was reported; assay type: functional; how it was run: as §2
Rattus norvegicus [17] = test: Ulcerogenicity was measured in stomach during the 3 week adjuvant arthritis test, no of animals with ulcers out of 8 animals tested at 0.08 mM/kg (33.7 mg) was reported; assay type: functional; how it was run: as §2
Rattus norvegicus [18] = species: Rattus norvegicus; test: Compound was evaluated for highest non-ulcerogenic dose (less than 50% ulcer incidence); assay type: functional; conditions: read-out: ED50
How it was run: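 Taken from the 21-day adjuvant arthritis test in male Sprague-Dawley rats dosed orally each day from the day of adjuvant injection. Small intestines and stomachs were examined for ulceration at the end. The value is the highest dose giving less than 50% ulcer incidence.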

Rattus norvegicus [19] = test: Antiinflammatory efficacy is measured by the percent inhibition of paw volume during the 3 week adjuvant arthritis test at 0.02 mM/kg (8.43 mg); assay type: functional; how it was run: as §4
Rattus norvegicus [20] = test: Ulcerogenicity was measured in intestine during the 3 week adjuvant arthritis test, no of animals with ulcers out of 8 animals tested at 0.08 mM/kg (33.7 mg) was reported; assay type: functional; how it was run: as §3
Rattus norvegicus [21] = test: The mean increase in paw volume was compared between drug treated groups and placebo to calculate the percent inhibition in rats at 0.08 mmol/kg by carrageenan Edema Assay; 30-39; assay type: functional
Rattus norvegicus [22] = test: The percent inhibition was calculated from the average differences in hind paw volume between the adjuvant injected controls and the adjuvant-injected medicated rats at 0.08 mmol/kg; 40-49; assay type: functional
Rattus norvegicus [23] = test: The mean increase in paw volume was compared between drug treated groups and placebo to calculate the percent inhibition in rats at 0.02 mmol/kg by carrageenan Edema Assay; 40-49; assay type: functional

CC(CN1CCCCC1CC1CCCCC1)c1cccc(C(C)(O)c2ccccc2)c1 (stereo unspecified)
inhibition in vivo at 20 µmol/kg (Rattus norvegicus [1]): 0%

CC(CN1CCCCC1CC1CCCCC1)c1cccc(C(=O)c2ccc(Cl)c(Cl)c2)c1 (stereo unspecified)
inhibition in vivo at 20 µmol/kg (Rattus norvegicus [1]): 0%

CC(CN1CCOCC1)c1cccc(C(N)c2ccccc2)c1 (stereo unspecified)
inhibition in vivo at 80 µmol/kg (Rattus norvegicus [2]): 70% | inhibition in vivo at 80 µmol/kg (Rattus norvegicus [3]): 40%

O=C(c1ccccc1)c1cccc(CCN2CCOCC2)c1
inhibition in vivo at 20 µmol/kg (Rattus norvegicus [4]): 0%

O=C(c1ccccc1)c1cccc(CCN2CCCCC2CC2CCCCC2)c1 (stereo unspecified)
inhibition in vivo at 20 µmol/kg (Rattus norvegicus [5]): 20%

CC(CN1CCC(CN2CCCCC2)CC1)c1cccc(C(=O)c2ccccc2)c1 (stereo unspecified)
inhibition in vivo at 80 µmol/kg (Rattus norvegicus [6]): 90% | inhibition in vivo at 80 µmol/kg (Rattus norvegicus [3]): 40%

CC(CN1CCCCC1CC1CCCCC1)c1cccc(C(=O)c2ccc(F)cc2)c1 (stereo unspecified)
inhibition in vivo at 80 µmol/kg (Rattus norvegicus [7]): 80% | Weight gain (Rattus norvegicus [8]): 31% | Ulcerogenic index (Rattus norvegicus [9]): Toxic | Ulcerogenic index (Rattus norvegicus [10]): 1 | Inhibition (Rattus norvegicus [11]): 85% | Weight gain (Rattus norvegicus [12]): 50% | Inhibition (Rattus norvegicus [13]): 61% | inhibition in vivo at 20 µmol/kg (Rattus norvegicus [14]): 30% | Weight gain (Rattus norvegicus [15]): 81% | Ulcerogenic index (Rattus norvegicus [16]): 0 | Ulcerogenic index (Rattus norvegicus [17]): 1 | highest non-ulcerogenic dose (Rattus norvegicus [18]): 3 µmol/kg | Inhibition (Rattus norvegicus [19]): 55% | Ulcerogenic index (Rattus norvegicus [20]): 3

CC(CN1CCCCC1CC1CCCCC1)c1cccc(Cc2ccccc2)c1 (stereo unspecified)
inhibition in vivo at 80 µmol/kg (Rattus norvegicus [6]): 90% | inhibition in vivo at 20 µmol/kg (Rattus norvegicus [5]): 20%

CC(CN1CCCCC1CCC1CCCCC1)c1cccc(C(=O)c2ccccc2)c1 (stereo unspecified)
inhibition in vivo at 80 µmol/kg (Rattus norvegicus [6]): 90% | inhibition in vivo at 80 µmol/kg (Rattus norvegicus [21]): 30%

Cc1ccc(C(=O)c2cccc(C(C)CN3CCCCC3CC3CCCCC3)c2)cc1 (stereo unspecified)
inhibition in vivo at 20 µmol/kg (Rattus norvegicus [1]): 0%

CN(C)CCCNCCc1cccc(C(=O)c2ccccc2)c1
inhibition in vivo at 80 µmol/kg (Rattus norvegicus [22]): 40% | inhibition in vivo at 80 µmol/kg (Rattus norvegicus [21]): 30%

CC(CN1CCCCC1CC1CCCCC1)c1cccc(C(=O)c2ccccc2Cl)c1 (stereo unspecified)
inhibition in vivo at 80 µmol/kg (Rattus norvegicus [2]): 70% | inhibition in vivo at 20 µmol/kg (Rattus norvegicus [14]): 30%

CC(CN1CCCCC1)c1cccc(C(=O)c2ccccc2)c1 (stereo unspecified)
inhibition in vivo at 80 µmol/kg (Rattus norvegicus [22]): 40% | inhibition in vivo at 80 µmol/kg (Rattus norvegicus [21]): 30%

CC(CN1CCCCC1CC1CCCCC1)c1cccc(C(O)c2c(Cl)cccc2Cl)c1 (stereo unspecified)
inhibition in vivo at 20 µmol/kg (Rattus norvegicus [1]): 0%

CC(CN1CCCCC1CC1CCCCC1)c1cccc(/C(=N\O)c2ccccc2)c1 (stereo unspecified)
inhibition in vivo at 20 µmol/kg (Rattus norvegicus [23]): 40% | inhibition in vivo at 80 µmol/kg (Rattus norvegicus [6]): 90%
